Measured values reported in ChEMBL document CHEMBL1157414, “Cytotoxic dihydroagarofuranoid sesquiterpenes from the seeds of Celastrus orbiculatus” (J Nat Prod, 2008).

What follows are compounds tested on HL-60 (assay: Cytotoxicity against human HL60 cells after 72 hrs by MTT assay). Settings: HL-60, 72 h.
Assay type: functional, cell-based
How it was run: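 HL-60 human leukemia cells were plated in 96-well plates and exposed in triplicate to graded concentrations for 72 h. MTT was added for 4 h at 37 °C, then extraction buffer (10% SDS, 5% isobutanol, 0.01 M HCl) overnight at 37 °C. Absorbance was read at 570 nm.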
For `CC(=O)O[C@H]1C[C@@H](C)[C@@]23C[C@@H](C[C@H](OC(C)=O)[C@]2(C)[C@H]1OC/C=C/c1ccccc1)C(C)(C)O3`, the IC50 was 3.3 µM. For `CC(=O)O[C@@H]1[C@@H]2[C@@H](OC(C)=O)[C@]3(OC2(C)C)[C@H](C)CC[C@H](OC(C)=O)[C@@]3(C)[C@H]1OC(=O)c1ccccc1`, the IC50 was 6.8 µM. With `CC(=O)O[C@@H]1[C@H]2[C@@H](O)[C@@H](OC(=O)c3ccccc3)[C@]3(C)[C@@H](OC/C=C/c4ccccc4)CC[C@@H](C)[C@@]13OC2(C)C` the IC50 was 8.3 µM. In the case of `CCCC(=O)O[C@@H]1[C@@H]2[C@@H](OC(C)=O)[C@]3(OC2(C)C)[C@H](C)CC[C@H](OC(=O)c2ccccc2)[C@@]3(C)[C@@H]1OC(=O)c1ccccc1`, the IC50 is reported as 5.3 µM. With `CC(=O)O[C@H]1C[C@@H]2[C@@H](OC(=O)c3ccccc3)[C@]3(OC2(C)C)[C@H](C)CC[C@H](OC(=O)c2ccccc2)[C@@]13C` the IC50 was 2.8 µM.

Each compound was assayed on HL-60 (assay: Cytotoxicity against human HL60 cells at 10 uM after 72 hrs by MTT assay). Settings: not given.
Assay type: functional
How it was run: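 MTT was added for 4 h at 37 °C, followed by extraction buffer (10% SDS, 5% isobutanol, 0.01 M HCl) overnight at 37 °C. Absorbance was read at 570 nm, with etoposide as positive control.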
Work on `CC(=O)O[C@@H]1[C@@H]2[C@@H](OC(C)=O)[C@]3(OC2(C)C)[C@H](C)CC[C@H](OC(=O)c2ccccc2)[C@@]3(C)[C@@H]1OC(=O)c1ccccc1` yielded an Activity of under 50%. `CC(=O)O[C@H]1CC[C@@H](C)[C@]23OC(C)(C)[C@H](C[C@H](OC(=O)c4ccccc4)[C@]12C)[C@H]3O` was tested, and the Activity was under 50%. `CC(=O)O[C@@H]1[C@@H]2[C@@H](OC(C)=O)[C@]3(OC2(C)C)[C@H](C)CC[C@H](O)[C@@]3(C)[C@@H]1OC(=O)c1ccccc1` showed an Activity of under 50%. In the case of `CC(=O)O[C@@H]1[C@H]2C[C@H](OC/C=C/c3ccccc3)[C@]3(C)[C@@H](OC(C)=O)[C@@H](O)C[C@@H](C)[C@@]13OC2(C)C`, the Activity is reported as under 50%. Compound `C[C@@H]1CC[C@H](OC(=O)c2ccccc2)[C@@]2(C)[C@H](OC(=O)c3ccccc3)[C@H](OC(=O)c3ccccc3)[C@@H]3[C@@H](O)[C@]12OC3(C)C` has an Activity of under 50%. In the case of `CC(=O)O[C@@H]1[C@H]2C[C@H](OC/C=C/c3ccccc3)[C@]3(C)[C@@H](OC(C)=O)[C@@H](OC(=O)c4ccccc4)C[C@@H](C)[C@@]13OC2(C)C`, the Activity is reported as under 50%. `CC(=O)O[C@H]1C[C@](C)(O)[C@@]23C[C@@H](C[C@H](OC(=O)/C=C/c4ccccc4)[C@]2(C)[C@H]1OC(C)=O)C(C)(C)O3` was tested, and the Activity was under 50%. `CC(=O)O[C@H]1CC[C@@H](CO)[C@]23OC(C)(C)[C@H](C[C@H](OC(=O)c4ccccc4)[C@]12C)[C@H]3OC(=O)c1ccccc1` showed an Activity of under 50%. `CC(=O)O[C@@H]1[C@H]2[C@@H](O)[C@@H](OC(=O)c3ccccc3)[C@]3(C)[C@@H](O)CC[C@@H](C)[C@@]13OC2(C)C` gave an Activity of under 50%. `CC(=O)O[C@@H]1[C@H]2[C@@H](OC(=O)c3ccccc3)[C@H](OC(=O)c3ccccc3)[C@]3(C)[C@@H](OC(=O)c4ccccc4)CC[C@@H](C)[C@@]13OC2(C)C` was tested, and the Activity was under 50%.
